Measurements reported in ChEMBL document CHEMBL3243926, “Prodrugs of 9-beta-D-arabinofuranosyladenine. 1. Synthesis and evaluation of some 5'-(O-acyl) derivatives” (J Med Chem, 1978).
In brackets after ≈: the same amount, converted by molar mass.

What was measured:
[1] = Aqueous solubility of the compound at 0.1 M phosphate buffer after 16 hrs by UV spectrometry; format: physicochemical
Procedure, shortened: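 Excess solid (10 mg) was agitated for 16 h with 5 mL of 0.1 M phosphate buffer. The mixture was filtered through sintered glass to remove undissolved solid. Dissolved concentration was determined from UV absorbance against values previously determined in buffer.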

[2] = test system: Human alphaherpesvirus 1; test: Antiviral activity against HSV-1 assessed at 17 ug/ml by plaque reduction assay relative to control; format: functional; design: scale not given: the % may be the effect or the level left
[3] = test system: Human alphaherpesvirus 1; test: Antiviral activity against HSV-1 assessed at 6 ug/ml by plaque reduction assay relative to control; format: functional; design: scale not given: the % may be the effect or the level left
[4] = test system: Human alphaherpesvirus 1; test: Antiviral activity against HSV-1 assessed at 0.6 ug/ml by plaque reduction assay relative to control; format: functional; design: scale not given: the % may be the effect or the level left
[5] = target: T1, Adenosine deaminase (Bos taurus, UniProt P56658); test: Inhibition of calf mucosal adenosine deaminase
T1 sequence (P56658 whole entry): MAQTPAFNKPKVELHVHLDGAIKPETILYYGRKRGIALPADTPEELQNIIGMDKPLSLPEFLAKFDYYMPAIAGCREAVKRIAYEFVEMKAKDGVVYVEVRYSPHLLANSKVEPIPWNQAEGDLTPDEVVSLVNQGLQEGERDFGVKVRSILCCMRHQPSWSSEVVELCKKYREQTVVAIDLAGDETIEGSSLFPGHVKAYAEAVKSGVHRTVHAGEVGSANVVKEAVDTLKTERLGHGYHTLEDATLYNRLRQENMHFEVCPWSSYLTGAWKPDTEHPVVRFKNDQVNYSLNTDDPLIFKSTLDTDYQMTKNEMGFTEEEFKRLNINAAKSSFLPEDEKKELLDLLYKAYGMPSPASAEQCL

[6] = Aqueous stability of the compound assessed as hydrolysis rate at 25 degC by Arrhenius plot; format: physicochemical; conditions: buffer
Procedure, shortened: (§1)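 Ester hydrolysis was followed at pH 6.56 at 60, 80 and 100 °C by HPLC (40:60 methanol-water, 254-nm detection). First-order rates came from log[ester] vs time. An Arrhenius plot of log rate vs reciprocal temperature (K) was extrapolated to 25 °C.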

[7] = Aqueous stability of the compound assessed as time required for 10% decomposition at 25 degC by Arrhenius plot; format: physicochemical; conditions: buffer; procedure, shortened: as §1
[8] = target: T1, Adenosine deaminase; test: Stability of the compound assessed as calf mucosal adenosine deaminase-mediated drug metabolism; format: ADME; conditions: cattle
[9] = test system: Human alphaherpesvirus 1; test: Antiviral activity against HSV-1 assessed at 7 ug/ml by plaque reduction assay relative to control; format: functional; design: scale not given: the % may be the effect or the level left
[10] = test system: Human alphaherpesvirus 1; test: Antiviral activity against HSV-1 assessed at 20 ug/ml by plaque reduction assay relative to control; format: functional; design: scale not given: the % may be the effect or the level left
[11] = test system: Human alphaherpesvirus 1; test: Antiviral activity against HSV-1 assessed at 6.5 ug/ml by plaque reduction assay relative to control; format: functional; design: scale not given: the % may be the effect or the level left
[12] = test system: Human alphaherpesvirus 1; test: Antiviral activity against HSV-1 assessed at 2 ug/ml by plaque reduction assay relative to control; format: functional; design: scale not given: the % may be the effect or the level left
[13] = Half life of the compound; format: physicochemical

SMILES | solubility at 16 h [1] [µg/mL] | Activity [3] [%] | Stability [8] | Activity [11] [%] | also measured
CC(=O)OC[C@H]1O[C@@H](n2cnc3c(N)ncnc32)[C@@H](O)[C@@H]1O | 6600 (≈ 21.3 mM) |  |  |  | Activity [2]: 86%
CCC(=O)OC[C@H]1O[C@@H](n2cnc3c(N)ncnc32)[C@@H](O)[C@@H]1O | 9200 (≈ 28.5 mM) | 83 |  |  | 
CCCC(=O)OC[C@H]1O[C@@H](n2cnc3c(N)ncnc32)[C@@H](O)[C@@H]1O | 16100 (≈ 47.7 mM) | 67 |  |  | 
CCCCC(=O)OC[C@H]1O[C@@H](n2cnc3c(N)ncnc32)[C@@H](O)[C@@H]1O | 8400 (≈ 23.9 mM) | 100 | Stable |  | Activity [4]: 90%; Ki [5]: 11 µM; Drug degradation [6]: 5.4 ×10⁻⁶ /hr; Time [7]: 2.25 yr
CC(C)CC(=O)OC[C@H]1O[C@@H](n2cnc3c(N)ncnc32)[C@@H](O)[C@@H]1O | 19800 (≈ 56.4 mM) |  | Stable |  | Activity [9]: 53%
CC(C)(C)C(=O)OC[C@H]1O[C@@H](n2cnc3c(N)ncnc32)[C@@H](O)[C@@H]1O | 7000 (≈ 19.9 mM) |  | Stable |  | Activity [10]: 11%
CCCCCC(=O)OC[C@H]1O[C@@H](n2cnc3c(N)ncnc32)[C@@H](O)[C@@H]1O | 2500 (≈ 6.84 mM) |  | Stable | 25 | 
CC(C)(C)CC(=O)OC[C@H]1O[C@@H](n2cnc3c(N)ncnc32)[C@@H](O)[C@@H]1O | 7800 (≈ 21.3 mM) |  | Stable | 10 | 
CCCCCCCC(=O)OC[C@H]1O[C@@H](n2cnc3c(N)ncnc32)[C@@H](O)[C@@H]1O | 100 (≈ 0.254 mM) |  |  |  | Activity [12]: 45%
Nc1ncnc2c1ncn2[C@@H]1O[C@H](COC(=O)CCc2ccccc2)[C@@H](O)[C@@H]1O | 1500 (≈ 3.76 mM) |  |  |  | Activity [9]: 29%
Nc1ncnc2c1ncn2[C@@H]1O[C@H](COC(=O)c2ccccc2)[C@@H](O)[C@@H]1O | 80 (≈ 0.215 mM) |  |  | 71 | 
Nc1ncnc2c1ncn2[C@@H]1O[C@H](COC=O)[C@@H](O)[C@@H]1O |  |  |  |  | half-life [13]: 240 h
Nc1ncnc2c1ncn2[C@@H]1O[C@H](CO)[C@@H](O)[C@@H]1O [VIDARABINE] |  | 54 |  | 63 | Activity [9]: 63%; Activity [10]: 69%; Activity [12]: 64%; Activity [4]: 0%; Activity [2]: 100%
